The source made the active and inactive calls. The rule behind the calls is not given here.
What was measured:
[1] = target: Neurogenic locus notch homolog protein 1 (Homo sapiens) (UniProt P46531); test: Inhibition of doxycycline-induced recombinant mouse N-terminal FLAG-tagged Notch1 (1704 to 2531 residues) activation expressed in human LS174T cells assessed as reduction in Hes1 level at 0.1 to 1 uM after 12 hrs by Western blot analysis; format: cell-based
Summary of the method: (§1)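 LS174T Notch cells (Tet-On LS174T, N-terminally FLAG-tagged mouse Notch1(1704-2531), stable 12×RBP-J luciferase reporter) seeded 1 × 10^6 cells per 6 cm dish for 12 h at 37 °C. Dox 50 ng/mL for 12 h, then fresh medium with compound for 12 h. Whole-cell lysates, SDS-PAGE, PVDF, ECL detection. Anti-Flag used for the Notch1 fragment; β-actin internal control.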

MEB5 [2] = test: Induction of neuronal differentiation in mouse MEB5 cells assessed as number of neurons at 10 uM after 4 days by Tuj1 staining based immunofluorescence analysis (reference value: 13.3 %); format: functional
Summary of the method: (§2)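 MEB5 mouse neurospheres were chemically dissociated and seeded at 2 × 10^6 cells/well on coverslips coated with poly-L-lysine and fibronectin/laminin. After 12 h in proliferation medium, cells were washed with NeuroCult basal medium and treated for 4 days in differentiation medium. They were then fixed in 4% paraformaldehyde and immunostained for Tuj-1 (neurons) and GFAP (astrocytes), with TO-PRO-3 nuclear counterstain. Confocal imaging used four fields per well and three wells per condition, covering over 4000 cells and 670 neurites per sample.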

[3] = target: Neurogenic locus notch homolog protein 1 (Homo sapiens) (UniProt P46531); test: Inhibition of doxycycline-induced recombinant mouse N-terminal FLAG-tagged Notch1 (1704 to 2531 residues) activation expressed in human LS174T cells assessed as reduction in Hes5 level at 0.1 to 1 uM after 12 hrs by Western blot analysis; format: cell-based; summary of the method: as §1
MEB5 [4] = test: Induction of neuronal differentiation in mouse MEB5 cells assessed as neurite length at 10 uM after 4 days by Tuj1 staining based immunofluorescence analysis (reference value: 14.3 micrometer); format: functional; summary of the method: as §2
MEB5 [5] = test: Induction of neuronal differentiation in mouse MEB5 cells assessed as increase in neurite extension length at 10 uM after 4 days by Tuj1 staining based immunofluorescence analysis relative to control; format: functional; summary of the method: as §2
MEB5 [6] = test: Induction of neuronal differentiation in mouse MEB5 cells assessed as reduction in astrocytes at 10 uM after 4 days by GFAP staining based immunofluorescence analysis; format: functional, cell-based; summary of the method: as §2
[7] = target: Neurogenic locus notch homolog protein 1 (Mus musculus) (UniProt Q01705); test: Inhibition of recombinant mouse Notch1-RAMIC expressed in MEB5 cells assessed as reduction in doxycycline-induced NICD expression at 10 uM after 12 hrs by Western blot analysis; format: cell-based
Summary of the method: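 Dissociated MEB5 cells were seeded at 2 × 10^6 cells/well in 6 cm dishes coated with poly-L-lysine and fibronectin/laminin. After 12 h in proliferation medium, cells were washed with serum-free NeuroCult basal medium and treated in differentiation medium with 10 μM for 12 h. Whole-cell lysates were run on SDS-PAGE and immunoblotted for NICD, with ECL detection.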

[8] = target: Neurogenic locus notch homolog protein 1 (Mus musculus) (UniProt Q01705); test: Inhibition of recombinant mouse Notch1-RAMIC expressed in MEB5 cells harboring TP1 assessed as luciferase activity at 10 uM after 12 hrs by Dual-Glo luciferase assay (reference value: 0.258); format: cell-based
[9] = Inhibition of recombinant mouse N-terminal FLAG-tagged Notch1 (1704 to 2531 residues) expressed in human LS174T cells assessed as reduction in doxycycline-induced NICD expression after 12 hrs by Bright-Glo luciferase reporter gene assay; format: cell-based
Summary of the method: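 LS174T Notch cells seeded 2 × 10^4 cells/well, 12 h at 37 °C. Dox 50 ng/mL for 12 h, then Dox-free medium with samples for 12 h at 37 °C in 0.1% DMSO. Luciferase read with Bright-Glo. Viability measured in parallel by fluorometric microculture cytotoxicity assay. SD, n = 3.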

[10] = target: Gamma-secretase (Homo sapiens) (UniProt Q96BI3+Q9NZ42+Q8WW43+P49768+Q92542+P49810); test: Effect on gamma-secretase activity in human LS174T cells harboring mouse N-terminal FLAG-tagged Notch1 (1704 to 2531 residues) after 12 hrs by Western blot analysis; format: cell-based
MEB5 [11] = test: Effect on gamma-secretase activity in mouse MEB5 cells assessed as nicastrin expression at 1 uM after 24 hrs by Western blot analysis; format: cell-based
Summary of the method: (§3)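 MEB5 mouse neural stem cells dissociated and seeded on poly-L-lysine and fibronectin/laminin-coated 6 cm dishes in proliferation medium for 12 h. Washed with NeuroCult basal medium, then compound given in differentiation medium for 24 h. Lysates analysed by Western blot (SDS-PAGE, PVDF, ECL); γ-secretase antibody sampler kit used for γ-secretase components.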

[12] = target: Neurogenic locus notch homolog protein 1 (Mus musculus) (UniProt Q01705); test: Inhibition of Notch1 in mouse MEB5 cells assessed as reduction in Hes5 expression at 1 uM after 24 hrs by Western blot analysis; format: cell-based; summary of the method: as §3
MEB5 [13] = test: Induction of neuronal differentiation in mouse MEB5 cells assessed as reduction in astrocytes at 1 uM after 4 days by GFAP staining based immunofluorescence analysis; format: functional, cell-based
MEB5 [14] = test: Effect on gamma-secretase activity in mouse MEB5 cells assessed as PS2 expression at 1 uM after 24 hrs by Western blot analysis; format: cell-based; summary of the method: as §3
MEB5 [15] = test: Effect on gamma-secretase activity in mouse MEB5 cells assessed as PEN2 expression at 1 uM after 24 hrs by Western blot analysis; format: cell-based; summary of the method: as §3
[16] = target: Neurogenic locus notch homolog protein 1 (Mus musculus) (UniProt Q01705); test: Inhibition of Notch1 in mouse MEB5 cells assessed as reduction in Hes1 expression at 1 uM after 24 hrs by Western blot analysis; format: cell-based; summary of the method: as §3
[17] = target: Neurogenic locus notch homolog protein 1 (Mus musculus) (UniProt Q01705); test: Inhibition of Notch1 in mouse MEB5 cells assessed as reduction in NICD expression at 1 uM after 24 hrs in presence of proteasome inhibitor MG132 by Western blot analysis; format: cell-based
LS174T = test: Effect on Notch1 (1704 to 2531 residues) expression in human LS174T cells at 0.001 to 10 uM after 12 hrs by Western blot analysis; format: functional, cell-based; summary of the method: as §1
[18] = target: Neurogenic locus notch homolog protein 1 (Mus musculus) (UniProt Q01705); test: Inhibition of Notch1 in mouse MEB5 cells assessed as reduction in NICD expression at 1 uM after 24 hrs by Western blot analysis; format: cell-based; summary of the method: as §3
MEB5 [19] = test: Effect on gamma-secretase activity in mouse MEB5 cells assessed as PS1 expression at 1 uM after 24 hrs by Western blot analysis; format: cell-based; summary of the method: as §3
MEB5 [20] = test: Induction of neuronal differentiation in mouse MEB5 cells assessed as neurite length at 1 uM after 4 days by Tuj1 staining based immunofluorescence analysis (reference value: 14.3 micrometer); format: functional
MEB5 [21] = test: Inhibition of Wnt signaling in mouse MEB5 cells assessed as reduction in beta-catenin level up to 1 uM after 12 to 24 hrs by Western blot analysis; format: cell-based
MEB5 [22] = test: Induction of neuronal differentiation in mouse MEB5 cells assessed as number of neurons at 1 uM after 4 days by Tuj1 staining based immunofluorescence analysis (reference value: 13.3 %); format: functional
MEB5 [23] = test: Induction of neuronal differentiation in mouse MEB5 cells assessed as increase in neurite extension length at 1 uM after 4 days by Tuj1 staining based immunofluorescence analysis relative to control; format: functional

Chain of Neurogenic locus notch homolog protein 1 (Mus musculus) (Q01705 whole entry, the tested form may be a part): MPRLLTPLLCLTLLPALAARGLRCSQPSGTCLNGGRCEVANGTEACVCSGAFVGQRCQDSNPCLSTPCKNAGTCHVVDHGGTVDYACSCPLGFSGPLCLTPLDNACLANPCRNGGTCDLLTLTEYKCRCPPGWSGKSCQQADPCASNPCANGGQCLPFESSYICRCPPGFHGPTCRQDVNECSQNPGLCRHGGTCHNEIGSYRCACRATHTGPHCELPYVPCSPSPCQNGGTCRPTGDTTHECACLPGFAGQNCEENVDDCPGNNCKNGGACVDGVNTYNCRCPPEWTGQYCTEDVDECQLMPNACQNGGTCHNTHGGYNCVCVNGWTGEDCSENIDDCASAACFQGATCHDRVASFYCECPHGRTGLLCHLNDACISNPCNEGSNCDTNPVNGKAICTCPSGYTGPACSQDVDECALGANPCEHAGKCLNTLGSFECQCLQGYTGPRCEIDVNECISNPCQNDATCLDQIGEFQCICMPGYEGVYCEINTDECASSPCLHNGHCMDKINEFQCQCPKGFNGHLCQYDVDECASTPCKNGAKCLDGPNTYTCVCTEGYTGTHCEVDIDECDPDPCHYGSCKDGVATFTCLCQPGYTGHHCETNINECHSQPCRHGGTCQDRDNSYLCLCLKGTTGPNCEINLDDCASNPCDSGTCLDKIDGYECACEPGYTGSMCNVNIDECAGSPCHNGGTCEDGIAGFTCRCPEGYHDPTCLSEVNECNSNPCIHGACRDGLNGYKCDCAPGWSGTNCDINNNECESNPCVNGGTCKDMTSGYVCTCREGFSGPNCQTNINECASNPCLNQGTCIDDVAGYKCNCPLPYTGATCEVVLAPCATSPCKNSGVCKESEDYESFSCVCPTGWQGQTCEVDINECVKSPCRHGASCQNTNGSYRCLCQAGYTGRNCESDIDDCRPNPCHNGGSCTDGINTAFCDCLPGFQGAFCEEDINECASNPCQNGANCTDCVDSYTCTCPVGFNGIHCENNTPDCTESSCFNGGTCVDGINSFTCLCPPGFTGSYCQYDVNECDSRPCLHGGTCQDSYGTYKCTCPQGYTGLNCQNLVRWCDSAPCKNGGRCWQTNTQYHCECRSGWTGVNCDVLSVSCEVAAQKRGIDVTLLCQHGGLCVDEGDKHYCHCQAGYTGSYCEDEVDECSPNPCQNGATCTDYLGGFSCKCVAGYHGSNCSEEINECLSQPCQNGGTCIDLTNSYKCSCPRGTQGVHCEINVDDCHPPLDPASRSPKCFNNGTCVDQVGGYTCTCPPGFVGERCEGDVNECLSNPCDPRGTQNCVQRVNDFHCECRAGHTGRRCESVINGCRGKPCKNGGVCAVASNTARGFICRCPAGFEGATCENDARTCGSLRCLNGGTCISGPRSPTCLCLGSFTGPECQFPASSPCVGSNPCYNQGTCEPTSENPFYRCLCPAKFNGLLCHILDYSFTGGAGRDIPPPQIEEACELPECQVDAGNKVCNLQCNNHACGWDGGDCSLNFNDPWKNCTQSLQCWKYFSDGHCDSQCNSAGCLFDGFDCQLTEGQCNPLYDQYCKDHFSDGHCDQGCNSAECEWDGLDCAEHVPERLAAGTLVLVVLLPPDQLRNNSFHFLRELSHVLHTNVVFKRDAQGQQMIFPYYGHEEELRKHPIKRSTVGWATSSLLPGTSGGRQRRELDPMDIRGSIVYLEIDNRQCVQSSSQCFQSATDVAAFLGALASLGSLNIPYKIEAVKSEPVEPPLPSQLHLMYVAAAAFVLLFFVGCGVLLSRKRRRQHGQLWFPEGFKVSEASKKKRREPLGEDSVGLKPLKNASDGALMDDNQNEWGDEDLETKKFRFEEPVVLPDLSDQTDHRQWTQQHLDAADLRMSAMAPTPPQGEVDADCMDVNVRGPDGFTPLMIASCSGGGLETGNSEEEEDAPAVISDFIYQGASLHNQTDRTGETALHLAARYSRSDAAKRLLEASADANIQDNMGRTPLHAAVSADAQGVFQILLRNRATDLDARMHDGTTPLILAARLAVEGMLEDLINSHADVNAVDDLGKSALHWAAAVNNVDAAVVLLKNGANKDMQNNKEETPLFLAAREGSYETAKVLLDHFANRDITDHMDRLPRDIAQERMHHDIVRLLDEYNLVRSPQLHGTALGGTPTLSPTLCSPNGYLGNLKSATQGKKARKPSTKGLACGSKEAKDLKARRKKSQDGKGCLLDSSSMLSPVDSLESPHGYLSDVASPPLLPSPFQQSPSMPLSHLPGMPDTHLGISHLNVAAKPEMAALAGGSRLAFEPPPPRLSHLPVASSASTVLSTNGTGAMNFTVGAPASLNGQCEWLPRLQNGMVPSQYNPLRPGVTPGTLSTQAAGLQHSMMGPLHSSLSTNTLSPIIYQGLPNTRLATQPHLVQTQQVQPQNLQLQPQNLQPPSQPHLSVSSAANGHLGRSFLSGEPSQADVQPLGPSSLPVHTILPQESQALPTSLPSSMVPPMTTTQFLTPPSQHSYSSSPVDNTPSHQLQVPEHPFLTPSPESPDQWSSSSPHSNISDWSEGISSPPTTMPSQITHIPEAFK
Chain of Neurogenic locus notch homolog protein 1 (Homo sapiens) (P46531 whole entry, the tested form may be a part): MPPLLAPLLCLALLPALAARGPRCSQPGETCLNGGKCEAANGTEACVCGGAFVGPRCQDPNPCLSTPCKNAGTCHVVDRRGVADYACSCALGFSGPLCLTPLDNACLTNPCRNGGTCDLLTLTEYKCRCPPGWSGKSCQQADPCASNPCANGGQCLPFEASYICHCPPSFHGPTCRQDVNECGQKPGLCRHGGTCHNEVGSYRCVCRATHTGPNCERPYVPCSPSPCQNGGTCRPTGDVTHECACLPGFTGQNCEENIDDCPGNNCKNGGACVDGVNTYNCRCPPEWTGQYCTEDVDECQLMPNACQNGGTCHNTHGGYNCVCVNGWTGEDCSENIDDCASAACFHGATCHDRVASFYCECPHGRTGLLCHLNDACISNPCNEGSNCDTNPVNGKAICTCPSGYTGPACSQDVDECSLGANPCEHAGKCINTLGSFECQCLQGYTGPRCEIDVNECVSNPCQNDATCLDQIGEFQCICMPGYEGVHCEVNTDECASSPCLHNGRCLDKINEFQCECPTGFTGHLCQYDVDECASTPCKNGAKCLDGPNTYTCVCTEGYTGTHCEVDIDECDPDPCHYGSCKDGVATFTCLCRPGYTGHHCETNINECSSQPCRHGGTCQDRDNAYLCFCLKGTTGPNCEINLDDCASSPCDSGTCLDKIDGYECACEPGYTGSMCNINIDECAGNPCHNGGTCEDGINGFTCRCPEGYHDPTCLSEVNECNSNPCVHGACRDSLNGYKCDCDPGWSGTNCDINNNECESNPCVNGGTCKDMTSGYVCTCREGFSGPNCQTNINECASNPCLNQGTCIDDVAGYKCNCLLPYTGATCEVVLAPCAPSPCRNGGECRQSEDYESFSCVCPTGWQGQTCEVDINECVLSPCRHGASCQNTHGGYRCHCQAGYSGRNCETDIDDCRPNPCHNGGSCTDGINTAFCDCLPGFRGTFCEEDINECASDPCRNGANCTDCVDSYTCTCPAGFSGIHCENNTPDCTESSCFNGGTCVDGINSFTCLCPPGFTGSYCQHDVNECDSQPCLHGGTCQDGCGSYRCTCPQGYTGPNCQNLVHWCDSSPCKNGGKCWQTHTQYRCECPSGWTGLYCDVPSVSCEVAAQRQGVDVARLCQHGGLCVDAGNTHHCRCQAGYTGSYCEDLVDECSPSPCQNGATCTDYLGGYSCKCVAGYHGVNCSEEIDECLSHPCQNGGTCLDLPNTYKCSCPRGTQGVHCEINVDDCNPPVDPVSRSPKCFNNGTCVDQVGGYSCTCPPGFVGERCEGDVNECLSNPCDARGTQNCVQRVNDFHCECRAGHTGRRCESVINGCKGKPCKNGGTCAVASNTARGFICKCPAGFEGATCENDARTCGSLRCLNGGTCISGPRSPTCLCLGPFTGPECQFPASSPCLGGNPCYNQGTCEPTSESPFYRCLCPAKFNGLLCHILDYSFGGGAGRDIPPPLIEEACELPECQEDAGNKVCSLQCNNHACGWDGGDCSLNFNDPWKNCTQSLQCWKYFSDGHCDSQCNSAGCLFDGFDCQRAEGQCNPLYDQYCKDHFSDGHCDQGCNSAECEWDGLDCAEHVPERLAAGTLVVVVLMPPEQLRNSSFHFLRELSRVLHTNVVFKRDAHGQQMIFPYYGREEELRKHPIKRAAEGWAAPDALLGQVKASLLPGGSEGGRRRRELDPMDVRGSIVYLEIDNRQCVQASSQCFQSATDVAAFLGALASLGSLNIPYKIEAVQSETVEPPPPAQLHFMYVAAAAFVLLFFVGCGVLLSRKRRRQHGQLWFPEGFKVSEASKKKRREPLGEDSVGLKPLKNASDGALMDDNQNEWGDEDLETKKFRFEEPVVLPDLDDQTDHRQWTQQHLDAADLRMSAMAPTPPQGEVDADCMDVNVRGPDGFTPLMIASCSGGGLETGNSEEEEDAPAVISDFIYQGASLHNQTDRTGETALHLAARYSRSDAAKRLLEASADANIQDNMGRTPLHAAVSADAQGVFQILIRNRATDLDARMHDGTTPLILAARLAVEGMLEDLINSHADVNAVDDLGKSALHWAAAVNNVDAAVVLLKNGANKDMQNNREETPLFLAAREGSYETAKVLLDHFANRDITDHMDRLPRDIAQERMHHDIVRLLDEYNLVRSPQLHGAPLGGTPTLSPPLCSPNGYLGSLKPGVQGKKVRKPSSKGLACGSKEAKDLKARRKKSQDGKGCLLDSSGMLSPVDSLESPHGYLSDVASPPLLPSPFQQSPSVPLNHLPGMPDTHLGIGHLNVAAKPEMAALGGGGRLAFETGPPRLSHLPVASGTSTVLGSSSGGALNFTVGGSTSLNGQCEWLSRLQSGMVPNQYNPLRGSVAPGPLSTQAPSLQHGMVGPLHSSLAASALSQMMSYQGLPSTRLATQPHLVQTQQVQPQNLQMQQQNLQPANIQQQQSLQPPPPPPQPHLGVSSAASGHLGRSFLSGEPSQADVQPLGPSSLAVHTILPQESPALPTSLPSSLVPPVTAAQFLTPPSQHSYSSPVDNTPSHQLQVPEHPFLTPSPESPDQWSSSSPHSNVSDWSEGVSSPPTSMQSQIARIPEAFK

## C[C@H](NC(=O)Cc1cc(F)cc(F)c1)C(=O)N[C@H](C(=O)OC(C)(C)C)c1ccccc1
[1]
  inhibition: Active
MEB5 [2]
  Activity: 19.7%
[3]
  inhibition: Active
MEB5 [4]
  Activity: 20.5 um
MEB5 [5]
  Activity: 43%
MEB5 [6]
  Activity: Active
[7]
  inhibition: Active
[8]
  Activity: 0.004

## CC(=O)O[C@H]1C[C@@H](C)O[C@H]2O[C@@H]3C[C@@H]4CC[C@@H]5[C@H](CC[C@]6(C)[C@@H](C7=CC(=O)OC7)CC[C@]56O)[C@@]4(C=O)C[C@H]3O[C@]21O
[9]
  inhibition: Dose-dependent effect
[10]
  Activity: inactive

## COC(=O)[C@@]1(O)C[C@@H](C)O[C@H]1O[C@@H]1C[C@@H]2CC[C@@H]3[C@H](CC[C@]4(C)[C@@H](C5=CC(=O)OC5)[C@H](O)C[C@]34O)[C@@]2(C=O)C[C@H]1O
[9]
  inhibition: Dose-dependent effect

## C[C@@H]1CC(=O)[C@]2(O)O[C@@H]3C[C@@]4(C=O)[C@@H](CC[C@@H]5[C@@H]4CC[C@]4(C)[C@@H](C6=CC(=O)OC6)CC[C@]54O)C[C@H]3O[C@@H]2O1
[9]
  inhibition: Dose-dependent effect

## C[C@@H]1C[C@@]2(N=CCS2)[C@]2(O)O[C@@H]3C[C@@]4(C=O)[C@@H](CC[C@@H]5[C@@H]4CC[C@]4(C)[C@@H](C6=CC(=O)OC6)[C@H](O)C[C@]54O)C[C@H]3O[C@@H]2O1
[9]
  inhibition: Dose-dependent effect

## C[C@@H]1C[C@@]2(NC(=O)CS2)[C@]2(O)O[C@@H]3C[C@@]4(C=O)[C@@H](CC[C@@H]5[C@@H]4CC[C@]4(C)[C@@H](C6=CC(=O)OC6)CC[C@]54O)C[C@H]3O[C@@H]2O1
[9]
  inhibition: Dose-dependent effect

## C[C@@H]1C[C@@]2(NCCS2)[C@]2(O)O[C@@H]3C[C@@]4(C=O)[C@@H](CC[C@@H]5[C@@H]4CC[C@]4(C)[C@@H](C6=CC(=O)OC6)CC[C@]54O)C[C@H]3O[C@@H]2O1
[9]
  inhibition: Dose-dependent effect

## C[C@@H]1C[C@H](O)[C@]2(O)O[C@@H]3C[C@@]4(C=O)[C@@H](CC[C@@H]5[C@@H]4CC[C@]4(C)[C@@H](C6=CC(=O)OC6)CC[C@]54O)C[C@H]3O[C@@H]2O1
[9]
  inhibition: Dose-dependent effect
[10]
  Activity: inactive

## C[C@@H]1C[C@@]2(N=CCS2)[C@]2(O)O[C@@H]3C[C@@]4(C=O)[C@@H](CC[C@@H]5[C@@H]4CC[C@]4(C)[C@@H](C6=CC(=O)OC6)CC[C@]54O)C[C@H]3O[C@@H]2O1 [USCHARIN]
MEB5 [11]
  Activity: inactive
[1]
  inhibition: Active
[9]
  inhibition: Dose-dependent effect
[12]
  inhibition: Active
[3]
  inhibition: Active
MEB5 [13]
  Activity: Active
MEB5 [14]
  Activity: inactive
MEB5 [15]
  Activity: inactive
[16]
  inhibition: Active
[17]
  inhibition: inactive
LS174T
  Activity: inactive
[18]
  inhibition: Active
MEB5 [19]
  Activity: inactive
MEB5 [20]
  Activity: 19.5 um
MEB5 [21]
  inhibition: inactive
MEB5 [22]
  Activity: 20.8%
[10]
  Activity: inactive
MEB5 [23]
  Activity: 36%

From ChEMBL document CHEMBL4130386, “Notch Inhibitors from Calotropis gigantea That Induce Neuronal Differentiation of Neural Stem Cells” (J Nat Prod, 2017)
